Measurements from ChEMBL document CHEMBL4422636, “Investigation of the structural requirements for N-methyl-D-aspartate receptor positive and negative allosteric modulators based on 2-naphthoic acid” (Eur J Med Chem, 2019).
Active and inactive are the calls of the source. The rule behind the calls is not given here.

Tests used:
[1] = molecular target: Glutamate receptor ionotropic, NMDA 2A (Rattus norvegicus) (UniProt Q00959); test: Positive allosteric modulation of rat GluN2A expressed in Xenopus laevis oocytes assessed as potentiation of L-glutamate/glycine-induced current response at holding potential -60 mV by two-electrode voltage clamp method relative to L-glutamate/glycine; type: cell-based; design: concentration or dose not given beside the values
Method in brief: (§1)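 Oocytes injected with GluN1a plus GluN2A, 2B, 2C or 2D RNA (1:1–3 molar, 15–30 ng total) and kept in ND-96 at 17°C for 1–5 days. TEVC at −60 mV in HEPES-buffered NaCl/KCl/BaCl2 saline, pH 7.4. […] Curves were fitted to give EC50/IC50 and maximal potentiation or inhibition, mean ± s.e.m.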

[2] = molecular target: Glutamate receptor ionotropic, NMDA 2D (Rattus norvegicus) (UniProt Q62645); test: Allosteric modulation of rat GluN2D expressed in Xenopus laevis oocytes assessed as L-glutamate/glycine-induced current response at 100 uM at holding potential -60 mV by two-electrode voltage clamp method relative to L-glutamate/glycine; type: cell-based
Method in brief: (§2)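 GluN1a with one GluN2 subunit; RNAs mixed 1:1–3 molar, 15–30 ng total injected into Xenopus oocytes, which were held in ND-96 at 17°C for 1–5 days. TEVC at −60 mV in 116 mM NaCl, 2 mM KCl, 0.3 mM BaCl2, 5 mM HEPES, pH 7.4. […] Reported as % of agonist-alone response, mean ± s.e.m., n≥4.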

[3] = molecular target: Glutamate receptor ionotropic, NMDA 2C (Rattus norvegicus) (UniProt Q00961); test: Allosteric modulation of rat GluN2C expressed in Xenopus laevis oocytes assessed as L-glutamate/glycine-induced current response at 100 uM at holding potential -60 mV by two-electrode voltage clamp method relative to L-glutamate/glycine; type: cell-based; method in brief: as §2
[4] = molecular target: Glutamate NMDA receptor; Grin1/Grin2a (Rattus norvegicus, UniProt P35439+Q00959); test: Positive allosteric modulation of rat GluN1/GluN2A expressed in Xenopus laevis oocytes assessed as potentiation of L-glutamate/glycine-induced current response at holding potential -60 mV by two-electrode voltage clamp method; type: cell-based; method in brief: as §1
[5] = molecular target: Ionotropic glutamate receptor NMDA 1/2D (Rattus norvegicus, UniProt P35439+Q62645); test: Positive allosteric modulation of rat GluN1/GluN2D expressed in Xenopus laevis oocytes assessed as potentiation of L-glutamate/glycine-induced current response at holding potential -60 mV by two-electrode voltage clamp method; type: cell-based; method in brief: as §1
[6] = molecular target: Glutamate receptor ionotropic, NMDA 2C (Rattus norvegicus) (UniProt Q00961); test: Positive allosteric modulation of rat GluN2C expressed in Xenopus laevis oocytes assessed as potentiation of L-glutamate/glycine-induced current response at holding potential -60 mV by two-electrode voltage clamp method relative to L-glutamate/glycine; type: cell-based; design: concentration or dose not given beside the values; method in brief: as §1
[7] = Solubility of the compound at 100 uM; type: physicochemical
Method in brief: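 Compounds were inspected for visible precipitation at the concentrations used in the oocyte assays.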

[8] = molecular target: Glutamate receptor ionotropic, NMDA 2A (Rattus norvegicus) (UniProt Q00959); test: Allosteric modulation of rat GluN2A expressed in Xenopus laevis oocytes assessed as L-glutamate/glycine-induced current response at 100 uM at holding potential -60 mV by two-electrode voltage clamp method relative to L-glutamate/glycine; type: cell-based; method in brief: as §2
[9] = molecular target: Glutamate receptor ionotropic, NMDA 2B (Rattus norvegicus) (UniProt Q00960); test: Agonist activity at rat GluN2B expressed in Xenopus laevis oocytes assessed as effect on current response at holding potential -60 mV by two-electrode voltage clamp method relative to L-glutamate/glycine; type: cell-based; method in brief: as §2
[10] = molecular target: Glutamate receptor ionotropic, NMDA 2B (Rattus norvegicus) (UniProt Q00960); test: Allosteric modulation of rat GluN2B expressed in Xenopus laevis oocytes assessed as L-glutamate/glycine-induced current response at 100 uM at holding potential -60 mV by two-electrode voltage clamp method relative to L-glutamate/glycine; type: cell-based; method in brief: as §2
[11] = molecular target: Glutamate receptor ionotropic, NMDA 2A (Rattus norvegicus) (UniProt Q00959); test: Agonist activity at rat GluN2A expressed in Xenopus laevis oocytes assessed effect on current response at holding potential -60 mV by two-electrode voltage clamp method relative to L-glutamate/glycine; type: cell-based; method in brief: as §2
[12] = molecular target: Glutamate NMDA receptor; Grin1/Grin2c (Rattus norvegicus, UniProt P35439+Q00961); test: Positive allosteric modulation of rat GluN1/GluN2C expressed in Xenopus laevis oocytes assessed as potentiation of L-glutamate/glycine-induced current response at holding potential -60 mV by two-electrode voltage clamp method; type: cell-based; method in brief: as §1
[13] = molecular target: Glutamate receptor ionotropic, NMDA 2C (Rattus norvegicus) (UniProt Q00961); test: Agonist activity at rat GluN2C expressed in Xenopus laevis oocytes assessed effect on current response at holding potential -60 mV by two-electrode voltage clamp method relative to L-glutamate/glycine; type: cell-based; method in brief: as §2
[14] = molecular target: Glutamate receptor ionotropic, NMDA 2D (Rattus norvegicus) (UniProt Q62645); test: Agonist activity at rat GluN2D expressed in Xenopus laevis oocytes assessed as effect on current response at holding potential -60 mV by two-electrode voltage clamp method relative to L-glutamate/glycine; type: cell-based; method in brief: as §2
[15] = molecular target: Glutamate receptor ionotropic, NMDA 2D (Rattus norvegicus) (UniProt Q62645); test: Positive allosteric modulation of rat GluN2D expressed in Xenopus laevis oocytes assessed as potentiation of L-glutamate/glycine-induced current response at holding potential -60 mV by two-electrode voltage clamp method relative to L-glutamate/glycine; type: cell-based; design: concentration or dose not given beside the values; method in brief: as §1

Sequence of Glutamate receptor ionotropic, NMDA 2A (Rattus norvegicus) (Q00959 23-1464 limits assumed): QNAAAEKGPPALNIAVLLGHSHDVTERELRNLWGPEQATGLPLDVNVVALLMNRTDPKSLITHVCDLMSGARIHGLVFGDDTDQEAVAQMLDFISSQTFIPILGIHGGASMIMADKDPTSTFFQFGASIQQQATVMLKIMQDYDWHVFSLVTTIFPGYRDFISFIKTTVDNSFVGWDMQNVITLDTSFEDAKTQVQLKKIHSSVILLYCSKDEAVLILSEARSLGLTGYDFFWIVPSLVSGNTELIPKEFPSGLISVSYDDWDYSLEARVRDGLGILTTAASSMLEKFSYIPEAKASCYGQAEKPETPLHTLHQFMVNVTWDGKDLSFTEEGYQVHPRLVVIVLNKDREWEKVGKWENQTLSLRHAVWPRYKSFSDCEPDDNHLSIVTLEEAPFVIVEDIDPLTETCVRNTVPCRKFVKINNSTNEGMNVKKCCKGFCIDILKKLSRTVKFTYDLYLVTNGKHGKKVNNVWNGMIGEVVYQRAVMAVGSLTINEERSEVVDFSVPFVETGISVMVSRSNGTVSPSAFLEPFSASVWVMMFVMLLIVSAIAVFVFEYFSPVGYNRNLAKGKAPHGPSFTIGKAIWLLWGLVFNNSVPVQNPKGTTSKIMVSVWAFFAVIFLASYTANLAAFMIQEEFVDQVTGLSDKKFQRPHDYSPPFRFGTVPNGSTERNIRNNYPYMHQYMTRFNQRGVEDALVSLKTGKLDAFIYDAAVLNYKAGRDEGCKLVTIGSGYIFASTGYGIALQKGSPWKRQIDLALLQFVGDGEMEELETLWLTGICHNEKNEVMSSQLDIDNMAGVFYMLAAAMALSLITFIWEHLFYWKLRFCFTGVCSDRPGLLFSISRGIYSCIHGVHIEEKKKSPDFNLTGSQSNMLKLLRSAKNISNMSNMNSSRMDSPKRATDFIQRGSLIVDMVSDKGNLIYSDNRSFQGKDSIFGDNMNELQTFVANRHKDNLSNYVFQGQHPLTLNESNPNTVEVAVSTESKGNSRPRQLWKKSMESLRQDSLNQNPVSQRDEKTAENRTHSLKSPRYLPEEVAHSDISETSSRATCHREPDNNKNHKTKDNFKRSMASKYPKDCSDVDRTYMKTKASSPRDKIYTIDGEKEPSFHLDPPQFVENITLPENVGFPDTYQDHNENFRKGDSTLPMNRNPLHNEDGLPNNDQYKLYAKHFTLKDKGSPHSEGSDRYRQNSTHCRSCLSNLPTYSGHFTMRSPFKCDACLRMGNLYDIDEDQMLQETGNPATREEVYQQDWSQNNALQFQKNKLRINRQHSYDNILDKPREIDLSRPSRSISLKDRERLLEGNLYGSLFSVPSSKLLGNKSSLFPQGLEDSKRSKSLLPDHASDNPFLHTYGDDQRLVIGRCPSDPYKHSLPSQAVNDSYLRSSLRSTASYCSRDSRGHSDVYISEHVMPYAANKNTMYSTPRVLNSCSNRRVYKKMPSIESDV
Sequence of Glutamate receptor ionotropic, NMDA 2B (Rattus norvegicus) (Q00960 27-1482 limits assumed): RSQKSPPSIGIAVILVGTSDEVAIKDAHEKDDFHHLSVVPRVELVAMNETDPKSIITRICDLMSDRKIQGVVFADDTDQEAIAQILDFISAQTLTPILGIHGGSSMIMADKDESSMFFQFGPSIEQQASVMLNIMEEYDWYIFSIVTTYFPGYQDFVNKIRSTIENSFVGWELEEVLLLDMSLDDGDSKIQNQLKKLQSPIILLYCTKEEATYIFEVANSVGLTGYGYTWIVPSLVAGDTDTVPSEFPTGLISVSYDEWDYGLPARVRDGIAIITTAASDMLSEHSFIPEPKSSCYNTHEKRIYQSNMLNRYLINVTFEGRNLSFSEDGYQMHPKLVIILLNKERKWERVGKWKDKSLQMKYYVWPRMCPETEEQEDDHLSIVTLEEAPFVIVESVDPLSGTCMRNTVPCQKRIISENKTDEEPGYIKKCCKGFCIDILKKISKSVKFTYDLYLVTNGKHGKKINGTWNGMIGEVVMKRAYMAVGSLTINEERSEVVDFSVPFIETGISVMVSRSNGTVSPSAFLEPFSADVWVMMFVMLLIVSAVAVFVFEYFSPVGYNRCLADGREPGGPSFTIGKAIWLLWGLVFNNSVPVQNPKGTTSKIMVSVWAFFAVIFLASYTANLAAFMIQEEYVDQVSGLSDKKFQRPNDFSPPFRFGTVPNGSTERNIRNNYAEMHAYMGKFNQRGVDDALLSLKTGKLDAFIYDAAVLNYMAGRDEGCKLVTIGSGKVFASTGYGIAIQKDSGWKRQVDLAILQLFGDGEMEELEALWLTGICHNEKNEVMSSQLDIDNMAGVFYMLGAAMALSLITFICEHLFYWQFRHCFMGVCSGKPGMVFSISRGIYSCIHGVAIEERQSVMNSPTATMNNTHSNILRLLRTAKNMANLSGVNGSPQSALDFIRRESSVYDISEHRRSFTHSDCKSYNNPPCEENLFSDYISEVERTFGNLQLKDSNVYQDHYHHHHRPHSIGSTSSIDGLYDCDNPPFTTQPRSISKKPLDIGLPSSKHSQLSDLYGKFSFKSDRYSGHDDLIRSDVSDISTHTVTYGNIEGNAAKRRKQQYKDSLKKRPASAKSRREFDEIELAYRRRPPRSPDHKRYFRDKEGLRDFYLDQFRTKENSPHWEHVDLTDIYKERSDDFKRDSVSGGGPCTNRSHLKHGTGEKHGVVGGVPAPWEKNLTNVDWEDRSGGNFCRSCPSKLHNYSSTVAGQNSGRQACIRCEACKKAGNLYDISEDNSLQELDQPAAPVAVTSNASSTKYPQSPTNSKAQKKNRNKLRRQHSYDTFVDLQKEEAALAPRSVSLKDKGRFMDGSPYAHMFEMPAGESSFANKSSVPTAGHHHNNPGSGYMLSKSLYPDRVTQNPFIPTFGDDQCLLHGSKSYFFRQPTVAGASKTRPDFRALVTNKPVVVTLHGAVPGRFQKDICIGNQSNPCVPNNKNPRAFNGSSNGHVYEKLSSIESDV
Sequence of Glutamate receptor ionotropic, NMDA 2D (Rattus norvegicus) (Q62645 whole entry): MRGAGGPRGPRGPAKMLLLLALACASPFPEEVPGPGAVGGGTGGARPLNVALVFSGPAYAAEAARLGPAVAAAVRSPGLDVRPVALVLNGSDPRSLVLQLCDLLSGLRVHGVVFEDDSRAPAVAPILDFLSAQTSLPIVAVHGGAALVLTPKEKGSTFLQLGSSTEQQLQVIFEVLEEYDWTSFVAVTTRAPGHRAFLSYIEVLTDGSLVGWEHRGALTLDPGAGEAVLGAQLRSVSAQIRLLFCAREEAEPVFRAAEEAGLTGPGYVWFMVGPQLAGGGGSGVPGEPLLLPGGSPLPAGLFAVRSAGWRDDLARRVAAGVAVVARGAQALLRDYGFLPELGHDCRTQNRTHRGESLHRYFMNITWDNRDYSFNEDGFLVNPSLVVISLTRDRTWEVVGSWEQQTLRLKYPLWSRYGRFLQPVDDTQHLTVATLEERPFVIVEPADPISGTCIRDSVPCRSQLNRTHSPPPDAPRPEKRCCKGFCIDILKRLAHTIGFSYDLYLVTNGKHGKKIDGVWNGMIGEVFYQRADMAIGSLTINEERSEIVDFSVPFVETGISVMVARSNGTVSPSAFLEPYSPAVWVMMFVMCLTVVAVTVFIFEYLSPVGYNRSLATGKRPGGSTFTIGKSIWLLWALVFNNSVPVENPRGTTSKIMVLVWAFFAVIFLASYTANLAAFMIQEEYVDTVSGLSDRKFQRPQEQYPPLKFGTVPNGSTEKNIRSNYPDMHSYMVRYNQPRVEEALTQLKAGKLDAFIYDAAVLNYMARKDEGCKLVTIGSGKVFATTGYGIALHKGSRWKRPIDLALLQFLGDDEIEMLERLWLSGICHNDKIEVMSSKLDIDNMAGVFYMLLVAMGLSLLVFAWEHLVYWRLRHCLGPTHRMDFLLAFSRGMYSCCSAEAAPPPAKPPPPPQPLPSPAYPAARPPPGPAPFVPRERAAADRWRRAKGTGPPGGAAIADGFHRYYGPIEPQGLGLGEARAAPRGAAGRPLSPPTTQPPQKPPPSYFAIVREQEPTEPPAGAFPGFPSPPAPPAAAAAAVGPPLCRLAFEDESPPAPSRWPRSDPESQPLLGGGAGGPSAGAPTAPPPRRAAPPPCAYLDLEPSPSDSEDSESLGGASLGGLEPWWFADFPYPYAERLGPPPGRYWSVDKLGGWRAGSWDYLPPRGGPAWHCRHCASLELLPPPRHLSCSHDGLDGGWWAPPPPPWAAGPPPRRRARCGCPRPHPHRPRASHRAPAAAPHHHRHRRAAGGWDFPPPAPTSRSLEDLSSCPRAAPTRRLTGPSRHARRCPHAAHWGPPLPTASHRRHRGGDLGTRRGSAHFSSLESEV
Sequence of Ionotropic glutamate receptor NMDA 1/2D (Q62645 whole entry, other chains not shown): as the sequence (Q62645 whole entry) above

Row | Compound | Activity [1] [%] | Activity [2] [%] | Activity [3] [%] | EC50 [4] [µM] | EC50 [5] [µM] | Activity [6] [%] | solubility [7] | Activity [8] [%] | Activity [9] | Activity [10] [%] | Activity [11] | EC50 [12] [µM] | Activity [13] | Activity [14] | Activity [15] [%]
1 | CC(C)CCCc1ccc2cc(O)c(C(=O)O)cc2c1 | – | 180 | 113 | – | – | – | Soluble | 78 | inactive | 113 | inactive | – | inactive | inactive | –
2 | CCCCCc1ccc2cc(C(=O)O)ccc2c1Br | – | 99 | 97 | – | – | – | Soluble | 73 | inactive | 52 | inactive | – | inactive | inactive | –
3 | CC(C)CC#Cc1ccc2cc(C(=O)O)ccc2c1 | – | 110 | 125 | – | – | – | Soluble | 104 | inactive | 99 | inactive | – | inactive | inactive | –
4 | CCC/C=C/c1ccc2cc(C(=O)O)ccc2c1 | – | 68 | 82 | – | – | – | Soluble | 51 | inactive | 58 | inactive | – | inactive | inactive | –
5 | CC(C)CC(Cc1ccc2cc(C(=O)O)ccc2c1)C(=O)O (racemic) | – | 85 | 118 | – | – | – | Soluble | 104 | inactive | 78 | inactive | – | inactive | inactive | –
6 | CC(C)CCCc1ccc2cc(C(=O)O)c(C(=O)O)cc2c1 | – | 24 | 47 | – | – | – | Soluble | 92 | inactive | 88 | inactive | – | inactive | inactive | –
7 | O=C(O)c1ccc2cc(C3CC3)ccc2c1 | – | 94 | 97 | – | – | – | Soluble | 97 | inactive | 97 | inactive | – | inactive | inactive | –
8 | CC(C)CCCc1ccc2ccc(C(=O)O)cc2c1 | – | 80 | 115 | – | – | – | Soluble | 123 | inactive | 120 | inactive | – | inactive | inactive | –
9 | O=C(O)c1ccc2cc(I)c3ccccc3c2c1 | – | 47.7 | 65.9 | – | – | – | Soluble | 109 | inactive | 101 | inactive | – | inactive | inactive | –
10 | CC(C/C=C/c1ccc2cc(C(=O)O)ccc2c1)C(=O)O (racemic) | – | 97 | 105 | – | – | – | Soluble | 107 | inactive | 97 | inactive | – | inactive | inactive | –
11 | CCCCOc1ccc2cc(C(=O)O)ccc2c1 | – | 57 | 63 | – | – | – | Soluble | 55 | inactive | 46 | inactive | – | inactive | inactive | –

Further lines, results first:

Row | Activity [1] [%] | Activity [2] [%] | Activity [3] [%] | EC50 [4] [µM] | EC50 [5] [µM] | Activity [6] [%] | solubility [7] | Activity [8] [%] | Activity [9] | Activity [10] [%] | Activity [11] | EC50 [12] [µM] | Activity [13] | Activity [14] | Activity [15] [%] | Compound
12 | 39 | 110 | 126 | 26.7 | 61 | 42.7 | Soluble | 131 | inactive | 102 | inactive | 113 | inactive | inactive | 17.3 | CCCCCc1ccc2cc(C(=O)O)ccc2c1
13 | – | 71 | 96 | – | – | – | Soluble | 60 | inactive | 64 | inactive | – | inactive | inactive | – | CC(CCCc1ccc2cc(C(=O)O)ccc2c1)CC(=O)O (racemic)
14 | – | 37 | 60 | – | – | – | Soluble | 67 | inactive | 67 | inactive | – | inactive | inactive | – | CCCCCc1ccc2cc(CC(=O)O)ccc2c1
15 | – | 85 | 76 | – | – | – | Soluble | 89 | inactive | 84 | inactive | – | inactive | inactive | – | CCCCCc1ccc2cc(CO)ccc2c1
16 | – | 115 | 123 | – | – | – | Soluble | 118 | inactive | 120 | inactive | – | inactive | inactive | – | O=C(O)c1ccc2cc(CCCCc3ccccc3)ccc2c1
17 | – | 107 | 98 | – | – | – | Soluble | 110 | inactive | 85 | inactive | – | inactive | inactive | – | CC(CCCc1ccc2cc(C(=O)O)ccc2c1)C(=O)O (racemic)
